Molecules are shown by their SMILES. Converted amounts (≈) assume the structure as drawn. The source made the active and inactive calls. The calls are words filed in the database; no cut-off is given here.

Experimental findings from ChEMBL document CHEMBL4842325, “Lanosterol 14α-demethylase (CYP51)/histone deacetylase (HDAC) dual inhibitors for treatment of Candida tropicalis and Cryptococcus neoformans infections” (Eur J Med Chem, 2021) are described below.

Test [1] can be described thus: Inhibition of HDAC in Candida tropicalis 5008 using Boc-Lys(Ac)-AMC as substrate preincubated with protoplast for 12 hrs followed by incubation with substrate for 6 hrs by fluorimetric assay. In a few lines:
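Whole-cell assay on C. tropicalis 5008, 100 mg wet weight of exponential-phase cells. Cell wall removed with snailase to give protoplasts, which were dispersed in PBS. Protoplasts incubated with compound at 35 °C for 12 h. Boc-Lys(Ac)-AMC then added to a final 30 µM and incubated 37 °C for 6 h. Stop solution added, 37 °C for 2 h. Fluorescence read at Ex 360/Em 460 nm and converted to HDAC inhibition rate.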

Test [2] deals with Candida albicans. Briefly: Antifungal activity against fluconazole-sensitive Candida albicans 9770 assessed as inhibition of fungal growth. It is filed as functional.
Test [3] has as its system Candida albicans. Description: microbe, parasite or virus in culture. It is filed as functional. The settings on record: 7781.
The subject of test [4] is Candida albicans. Description: Antifungal activity against fluconazole-sensitive Candida albicans 10061 assessed as inhibition of fungal growth. It is filed as functional.
Test [5] concerns Candida albicans. Briefly: microbe, parasite or virus in culture. It is filed as functional. The settings on record: 4108.
The subject of test [6] is Candida tropicalis. Description: microbe, parasite or virus in culture. It is filed as functional. The settings on record: 5008, time 48 hrs.
Test [7] relates to Cryptococcus neoformans. Briefly: microbe, parasite or virus in culture. It is filed as functional. Conditions: H99, time 72 hrs.
The test system of test [8] is Candida albicans. Briefly: Antifungal activity against fluconazole-sensitive Candida albicans SC5314 assessed as inhibition of fungal growth. It is filed as functional.
For test [9], the system named is Candida albicans. Briefly: microbe, parasite or virus in culture. It is filed as functional. The settings on record: 0304103.
Test [10] concerns Candida tropicalis. Briefly: microbe, parasite or virus in culture. It is filed as functional. Conditions: 3890, time 48 hrs.
Test [11] relates to Cryptococcus neoformans. Briefly: Antifungal activity against Cryptococcus neoformans H99 infected in ICR mouse model assessed as reduction in fungal burden in brain at 20 mg/kg, po administered once a day for 5 days. It is filed as functional, organism-based. Conditions: time 5.0 day. In a few lines: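 Immunosuppression by intraperitoneal cyclophosphamide 24 h before infection. Infected on day 0 by intravenous 2 × 10⁵ CFU C. neoformans H99. Oral treatment once daily for 5 consecutive days, starting 24 h post infection; saline group as blank. Brains taken on day 6 and homogenized, dilutions plated on SDA at 35 °C for 48 h. Colonies counted for burden; groups compared by ANOVA.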

The subject of test [12] is Candida tropicalis. Description: Downregulation of MDR1 mRNA expression in Candida tropicalis 5008 at 4 ug/ml measured after 24 hrs by qRT-PCR analysis. It is filed as functional. Conditions: dose 4.0 µg/ml. Summed up: (§1)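 Exponential-phase C. tropicalis 5008 inoculated into 10 mL YPD with compound at several concentrations, DMSO as blank control. Incubated 35 °C for 24 h. Total RNA isolated on columns and reverse-transcribed. Real-time RT-PCR with ACT1 as internal control. Mean of 3 independent assays ± SD.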

The subject of test [13] is Cryptococcus neoformans. Description: Downregulation of CAP59 gene expression in Cryptococcus neoformans H99 at 2 ug/ml measured after 24 hrs by qRT-PCR analysis. It is filed as functional. The settings on record: dose 2.0 µg/ml. In a few lines:
(§2)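 Exponential-phase C. neoformans H99 inoculated into 50 mL YPD with compound. Incubated 35 °C for 24 h, then cultures ground in liquid nitrogen for RNA isolation. Transcript levels of capsule-associated genes quantified by RT-qPCR. Three independent experiments, mean ± SD, t-test.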

Test [14] deals with Cryptococcus neoformans. Description: Antifungal activity against fluconazole-sensitive Cryptococcus neoformans H99 assessed as inhibition of cell proliferation at 2 to 8 ug/ml measured for 48 hrs by time growth curve assay. It is filed as functional, organism-based. Conditions: dose 2-8 µg/ml. In a few lines:
(§3)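 Exponential-phase cells from YEPD resuspended in 3 mL fresh RPMI 1640 at 1 × 10⁵ cells/mL (C. tropicalis 5008) or 1 × 10⁶ cells/mL (C. neoformans H99). Compound at several concentrations; cultures shaken at 240 rpm, 30 °C. Growth read as OD₆₃₀ at 0, 6, 12, 24, 36 and 48 h. Done in triplicate.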

Test [15] concerns Candida tropicalis. Description: Downregulation of ERG11 mRNA expression in Candida tropicalis 5008 at 4 ug/ml measured after 24 hrs by qRT-PCR analysis. It is filed as functional. The settings on record: dose 4.0 µg/ml. Summed up: as §1
The test system of test [16] is Cryptococcus neoformans. Description: Downregulation of CAP10 gene expression in Cryptococcus neoformans H99 at 2 ug/ml measured after 24 hrs by qRT-PCR analysis. The settings on record: dose 2.0 µg/ml. It is filed as functional. In a few lines:
as §2

The test system of test [17] is Candida tropicalis. Briefly: Antifungal activity against Candida tropicalis 5008 assessed as inhibition of fungal filamentation by measuring reduction in hyphae formation at 8 ug/ml incubated for 7 hrs by cell inverted imaging microscopic analysis. It is filed as functional, organism-based. Conditions: dose 8.0 µg/ml. Summed up:
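C. tropicalis 5008 grown to exponential phase in YEPD, diluted to 1 × 10⁵ CFU/mL in spider medium and dosed at several concentrations, with an untreated group for comparison. Incubated 37 °C for 7 h. Cell morphology recorded on a live-cell inverted microscope.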

Test [18] relates to Candida tropicalis. Briefly: Downregulation of CDR1 mRNA expression in Candida tropicalis 5008 at 4 ug/ml measured after 24 hrs by qRT-PCR analysis. Conditions: dose 4.0 µg/ml. It is filed as functional. In a few lines: as §1
Test [19] concerns Cryptococcus neoformans. Briefly: Inhibition of biofilm formation in Cryptococcus neoformans H99 at 8 ug/ml incubated for 24 hrs by XTT reduction assay. The settings on record: dose 8.0 µg/ml. It is filed as functional, organism-based.
Test [20] relates to Candida tropicalis. Briefly: Antifungal activity against fluconazole-resistant Candida tropicalis 5008 assessed as inhibition of cell proliferation at 32 ug/ml measured for 48 hrs by time growth curve assay. It is filed as functional, organism-based. Conditions: dose 32.0 µg/ml. In a few lines: as §3
The subject of test [21] is Cryptococcus neoformans. Briefly: Inhibition of capsule formation in Cryptococcus neoformans H99 assessed as reduction in capsule size at 50 ug/ml incubated for 24 hrs by laser scanning confocal microscopic analysis. The settings on record: dose 50.0 µg/ml. It is filed as functional. Summed up: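 Exponential-phase C. neoformans H99 from YEPD resuspended in PBS at 1 × 10⁷ cells/mL. Suspension placed in wells with FBS plus DMEM and compound at several concentrations; untreated group as control. Kept 24 h at 37 °C under 10% CO₂. Cells mixed with India ink and imaged by confocal microscopy at 63×, 10 random fields. Whole-cell and cell-body diameters measured to derive capsule size.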

`O=C(CCCCCCC(=O)Nc1ccccc1)NO` [VORINOSTAT] showed an IC50 in test [1] of 3.56 µM.
`O=C(Cc1ccc(OCCCCN2CCN(CC(O)(Cn3cncn3)c3ccc(F)cc3F)CC2)cc1)NO` (stereo unspecified): the MIC80 in test [2] was over 64 mg/L; in [3], over 64 mg/L; in test [4], over 64 mg/L; in [5], over 64 mg/L; in [6] it was over 64 mg/L; in [7], 32 mg/L (≈ 58.8 µM). Besides, the MIC80 was over 64 mg/L in test [8], 32 mg/L (≈ 58.8 µM) in [9] and 32 mg/L (≈ 58.8 µM) in test [10].
`O=C(Cc1ccc(OCCCOc2ccc(CN3CCN(CC(O)(Cn4cncn4)c4ccc(F)cc4F)CC3)cc2)cc1)NO` (stereo unspecified): the MIC80 in test [2] is over 64 mg/L; in [3], 4 mg/L (≈ 6.28 µM); in [4] it was over 64 mg/L; in [5], 32 mg/L (≈ 50.3 µM); in [6], 32 mg/L (≈ 50.3 µM); in test [7] it was 4 mg/L (≈ 6.28 µM). For the same compound, the MIC80 in [8] was found to be 4 mg/L (≈ 6.28 µM); in test [9], 32 mg/L (≈ 50.3 µM); in test [10] it was 2 mg/L (≈ 3.14 µM).
As for `O=C(Cc1ccc(OCCCCCCN2CCN(CC(O)(Cn3cncn3)c3ccc(F)cc3F)CC2)cc1)NO` (stereo unspecified), the MIC80 was found to be 16 mg/L (≈ 27.9 µM) in test [2]; 4 mg/L (≈ 6.98 µM) in test [3]; 16 mg/L (≈ 27.9 µM) in [4]; 16 mg/L (≈ 27.9 µM) in [5]; 4 mg/L (≈ 6.98 µM) in [6]; 16 mg/L (≈ 27.9 µM) in test [7]. Moreover, the MIC80 in test [8] came to 16 mg/L (≈ 27.9 µM); in test [9] it was 16 mg/L (≈ 27.9 µM); in test [10] it was 2 mg/L (≈ 3.49 µM).
Consider `O=C(Cc1ccc(OCCCn2ncn(-c3ccc(CN4CCN(CC(O)(Cn5cncn5)c5ccc(F)cc5F)CC4)cc3)c2=O)cc1)NO` (stereo unspecified), for which the MIC80 came to 32 mg/L (≈ 45.5 µM) in test [2]; 2 mg/L (≈ 2.84 µM) in test [3]; 32 mg/L (≈ 45.5 µM) in test [4]; 4 mg/L (≈ 5.68 µM) in [5]; 16 mg/L (≈ 22.7 µM) in test [6]; 2 mg/L (≈ 2.84 µM) in test [7]. For the same compound, the MIC80 in [8], in [9] and in test [10] was 2 mg/L (≈ 2.84 µM) throughout.
Take `OC(Cn1cncn1)(Cn1cncn1)c1ccc(F)cc1F` [FLUCONAZOLE]: the MIC80 in test [2] was over 64 mg/L; in test [3] it was over 64 mg/L; in test [4] it was over 64 mg/L; in test [5], over 64 mg/L; in test [6] it was over 64 mg/L; in test [7], 2 mg/L (≈ 6.53 µM). Moreover, the MIC80 was 0.5 mg/L (≈ 1.63 µM) in test [8], over 64 mg/L in [9] and 0.5 mg/L (≈ 1.63 µM) in test [10]. For the same compound, the result in [11], in test [14], in test [17] and in test [20] was Active. The inhibition result in test [12], in [15], in test [18], in test [19] and in test [21] was “Active” in each case. Besides, the inhibition result in [13] and in test [16] was “inactive” in each case.
With `O=C(Cc1ccc(OCCCCCN2CCN(CC(O)(Cn3cncn3)c3ccc(F)cc3F)CC2)cc1)NO` (stereo unspecified), the MIC80 was over 64 mg/L in [2]; over 64 mg/L in [3]; over 64 mg/L in test [4]; over 64 mg/L in test [5]; over 64 mg/L in test [6]; 32 mg/L (≈ 57.3 µM) in test [7]. The values for the MIC80 in test [8], in test [9] and in test [10] were 32 mg/L (≈ 57.3 µM), over 64 mg/L and 4 mg/L (≈ 7.16 µM), respectively.
